N-glyco inh = increase of ERlucT glycosylation luciferase signal, primary screen, N-linked glycosylation inhibitor project, D54 ERlucT cells, luminescence, set 2. D54 ERlucT glycosylation luciferase reporter, 24 h; percent of 100 nM tunicamycin response. reporter increase, % at 12.5 µM. actives 0.23% (n = 360,000);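 active means mean luciferase reporter signal, scaled so untreated is 0 and the glycosylation-blocking control 100, at or above a set limit in every replicate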;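 further: luciferase carries N-glycosylation sites so blocking glycosylation raises the light; 0% = median of neutral control wells and 100% = median of 100 nM tunicamycin wells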
T cruzi inh = inhibitors of intracellular T. cruzi growth, primary screen, luminescence, NIH3T3 host cells; T. cruzi beta-gal in NIH3T3, 90 h; inhibition, % (test concentration not listed); actives 1.4% (n = 300,000); AID 1885, 2009;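 active means mean inhibition across valid replicates above about 55%, limit read from the data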;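 further: signal also drops with host cell toxicity which is not excluded here; 0% = plate median of DMSO wells and 100% = zero luminescence signal; higher percent means less beta-gal luminescence so fewer parasites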
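assay system = mouse NIH/3T3 fibroblasts infected with β-gal-expressing T. cruzi Tulahuen C4 | input = 5,000 NIH/3T3 host cells per well | buffer or medium = DMEM plus 2% FBS | timing = 3 h host attachment, then at least 90 h co-culture | measured by = GalScreen luminescence, 60 min | evaluation = luminescence reflecting intracellular parasite burden, expressed as percent inhibition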
PvdQ acylase = P. aeruginosa PvdQ acylase inhibitors, primary screen, biochemical, fluorescence, plate reader and imaging, single point. purified PvdQ acylase. inhibition, % at 10 µM. actives 0.063% (n = 340,000). AID 488965, 2010; in the data active means inhibition above about 30%, passing the limit was not always enough;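 further: 0% = vehicle neutral wells and 100% = reference inhibitor wells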
PfHsp90 yeast 2 = growth inhibition of PfHsp90-expressing yeast, primary screen, antimalarial PfHsp90 inhibitor project, S. cerevisiae, BacTiter-Glo luminescence, single point, set 2 | inhibition, % at 9.4 µM | actives 0.32% (n = 310,000) | BacTiter-Glo ATP, 48 h; yeast lacking PDR1 and PDR3 efflux regulators;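 active means every replicate shows inhibition above about 80%, whatever the replicate mean, limit read from the data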;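 further: 0% = DMSO neutral controls and 100% = 20 µM radicicol positive controls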
CaV13 FRET inh = Disruptors of the CACNA1D IQ motif to Ca2+-dependent inactivation inhibitor domain association, primary screening, Förster resonance energy transfer in intact living …; HEK cells, CFP/YFP FRET ICDI-IQ, plate reader, 10 min; percent FRET-ratio fall versus neutral wells; inhibition, % at 12.3 µM; actives 0.098% (n = 340,000);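 active means mean replicate inhibition of at least 30% and at least 1% of replicates passing that level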;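 further: 0% = median of the neutral control wells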
HSF-1 act = HSF-1 activators, primary screen, NIH3T3-HGL cells, MG132 stress, luminescence, single point | NIH3T3-HGL HSF-1 luciferase reporter, 8 h; 100% = twice DMSO control signal | activation, % at 9 µM | actives 1.7% (n = 300,000) | AID 504408, 2011;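 active means mean replicate activation of at least 50% with a set share of replicates each reaching 50%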;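 further: 0% = median of the neutral control wells and 100% = twice that signal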
Starred values were filed as active, the others as inactive. Most compounds without a hit are left out; they make up all but 3% or so of the library.

How did CCn1c(=S)[nH]c2c(=O)n(C)c(=O)n(C)c21 do in these assays?
N-glyco inh: 0; PvdQ acylase: 7; PfHsp90 yeast 2: -8; CaV13 FRET inh: -12

What do the screens show for `CCCCCCCC(=O)NNC(=O)Cc1ccccc1`?
N-glyco inh: 3; T cruzi inh: -21; PvdQ acylase: -10; PfHsp90 yeast 2: 8; CaV13 FRET inh: -9; HSF-1 act: -6

What do the screens show for `OCCN1CCN(CCOc2cccc(Cl)c2)CC1`?
N-glyco inh: 0; T cruzi inh: 66*; PvdQ acylase: -13; PfHsp90 yeast 2: 29; CaV13 FRET inh: -4; HSF-1 act: -16

What do the screens show for `Cc1ccccc1OCCCC(=O)Nc1ccccc1C(F)(F)F`?
N-glyco inh: -2; T cruzi inh: 0; PvdQ acylase: -12; PfHsp90 yeast 2: -4; HSF-1 act: 91*

How did CCCCn1nnnc1C1(C)CCC(=O)N1CCOC (centres undefined) do in these assays?
CaV13 FRET inh: -8

How did COc1ccc(OCC(=O)Nc2ccccc2O)cc1 do in these assays?
N-glyco inh: -3; T cruzi inh: -33; PvdQ acylase: 4; PfHsp90 yeast 2: 11; HSF-1 act: 75*

How did CN1c2ccccc2N(C)C1(C)c1cccc2ccccc12 do in these assays?
N-glyco inh: 2; T cruzi inh: 58*; PvdQ acylase: -1; PfHsp90 yeast 2: 0; CaV13 FRET inh: -6; HSF-1 act: 7

What do the screens show for `COc1cc(/C=C2\CCCc3c2nc2ccccc2c3C(=O)O)cc(Br)c1O`?
N-glyco inh: 3; T cruzi inh: -4; PvdQ acylase: -8; PfHsp90 yeast 2: 0; CaV13 FRET inh: -5; HSF-1 act: -1

Results for CS(=O)(=O)Nc1ccc2[nH]c(=O)[nH]c2c1 ?
N-glyco inh: 1; T cruzi inh: -3; PvdQ acylase: -10; PfHsp90 yeast 2: 5; HSF-1 act: 2

What do the screens show for `Cc1cccc(NC(=O)c2cccc(Cn3cc(Br)c([N+](=O)[O-])n3)c2)c1C`?
N-glyco inh: -1; T cruzi inh: 58*; PvdQ acylase: -10; PfHsp90 yeast 2: 28; HSF-1 act: 2

What do the screens show for `CN(CCc1ccccc1)C(=O)c1[nH]c(C(F)(F)F)nc1-c1ccccc1`?
N-glyco inh: 1; CaV13 FRET inh: -9

How did COc1ccc(OC)c2nc(-c3ccc4c(c3)OCO4)ccc12 do in these assays?
N-glyco inh: -7; T cruzi inh: 0; PvdQ acylase: -8; PfHsp90 yeast 2: -1; CaV13 FRET inh: -20; HSF-1 act: 54*

Results for CCOc1ccccc1CN1CCN(Cc2nc3ccccc3s2)CC1CCO (centres undefined) ?
N-glyco inh: 0; T cruzi inh: 58*; PvdQ acylase: 8; CaV13 FRET inh: 8; HSF-1 act: -7

Results for CCNc1ccc(S(=O)(=O)N(C)C)cc1NCC(=O)Nc1ccccc1F ?
N-glyco inh: -1; T cruzi inh: -8; PvdQ acylase: -4; PfHsp90 yeast 2: -28; CaV13 FRET inh: -3; HSF-1 act: 1

How did CCOC(=O)C(Nc1ccc2ccccc2c1)C(=O)OCC do in these assays?
N-glyco inh: 11; T cruzi inh: 11; PvdQ acylase: 2; PfHsp90 yeast 2: -22; CaV13 FRET inh: -3; HSF-1 act: 59*

How did Cc1cc(NC(=O)CCN2C(=O)C3C4CCC(C4)C3C2=O)c(C)cc1Br (centres undefined) do in these assays?
N-glyco inh: 0; T cruzi inh: -9; PvdQ acylase: 5; CaV13 FRET inh: -5; HSF-1 act: 5

How did O=C(N/N=C/c1cccnc1)c1cccc(Cl)c1 do in these assays?
N-glyco inh: 0; T cruzi inh: -11; PvdQ acylase: -4; PfHsp90 yeast 2: 3; CaV13 FRET inh: -4; HSF-1 act: 3

How did Cc1ccc(O)c(NC(=O)CSc2n[nH]c(-c3ccccc3)n2)c1 do in these assays?
N-glyco inh: 9; T cruzi inh: -15; PvdQ acylase: -19; PfHsp90 yeast 2: 4; HSF-1 act: 109*

How did N#C/C(=C/c1ccc(N2CCCCC2)o1)c1cccc(F)c1 do in these assays?
N-glyco inh: -7; T cruzi inh: 56*; PvdQ acylase: 0; PfHsp90 yeast 2: -33; CaV13 FRET inh: -8; HSF-1 act: 172*

Results for Cc1c(N=Cc2cc(Br)cc(Br)c2O)cccc1C(=O)O ?
N-glyco inh: 1; T cruzi inh: -5; PvdQ acylase: -6; PfHsp90 yeast 2: 102*; HSF-1 act: -5

How did CCNC(=S)N(Cc1ccco1)Cc1cc2cc(OCC)ccc2[nH]c1=O do in these assays?
N-glyco inh: 0; T cruzi inh: 12; PvdQ acylase: -12; PfHsp90 yeast 2: -18; CaV13 FRET inh: -8; HSF-1 act: 71*

How did COc1ccc(C(=O)N/N=C/c2ccccc2C(=O)O)cc1OC do in these assays?
N-glyco inh: 2; T cruzi inh: -8; PvdQ acylase: 0; PfHsp90 yeast 2: -14; CaV13 FRET inh: -5; HSF-1 act: -7

How did CNC(=S)N(Cc1ccco1)Cc1cc2cc(OC)c(OC)cc2[nH]c1=O do in these assays?
N-glyco inh: 4; T cruzi inh: 4; PvdQ acylase: 10; CaV13 FRET inh: 11; HSF-1 act: 57*

How did CCN(CC)CCNc1ccc(C)c2sc3ccc(O)cc3c(=O)c12 do in these assays?
N-glyco inh: 54*; PvdQ acylase: 5; PfHsp90 yeast 2: -2; CaV13 FRET inh: -6

Results for Cc1ccc(C(=O)N2[C@@H]3CN(C)C(=O)[C@@]2(Cc2ccccc2)[C@H]2C(=O)N(C)C(=O)[C@@H]32)cc1 ?
N-glyco inh: 0; PvdQ acylase: -16; PfHsp90 yeast 2: -17; CaV13 FRET inh: -10

What do the screens show for `Cc1ccc(OCC(=O)N2CCc3ccccc32)cc1`?
N-glyco inh: -5; T cruzi inh: -10; PvdQ acylase: 4; PfHsp90 yeast 2: 5; CaV13 FRET inh: -4; HSF-1 act: 67*

How did COC(=O)C1=C(C)N(Cc2ccccc2C(F)(F)F)C(=NCc2ccc(C(F)(F)F)cc2)NC1CCc1ccccc1 (centres undefined) do in these assays?
CaV13 FRET inh: -5

How did CN(C)S(=O)(=O)c1ccc(N2CCCC2)c(C(=O)Nc2nc3c(ccc4ccccc43)s2)c1 do in these assays?
N-glyco inh: -3; T cruzi inh: 50; PvdQ acylase: 2; PfHsp90 yeast 2: -8; CaV13 FRET inh: -11; HSF-1 act: -11

Screening results as filed in PubChem.
